Rows were chosen to be rich in hits. Some 2.2% of all compounds tested hit in one or more screens of this group.
SIRT5 inh – inhibitors of human sirtuin-5 desuccinylase. Q9NXA8. Purified SirT5, succinyl-peptide AMC, trypsin-coupled fluorescence. inhibition, % at 15 µM. 330,000 compounds, 1.1% hits. AID 652115; in the data active = inhibition above about 15%
PGC1a acetyl inh – modulators of PGC1a acetylation. U2OS PGC1a acetylation, AlphaScreen anti-acetyl-lysine; with virally co-expressed GCN5 acetyltransferase. inhibition, % at 15.6 µM. 350,000 compounds, 0.17% hits. AID 651687;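 active = every replicate shows inhibition of at least 40%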
FN deposition inh – fibronectin deposition inhibition; AH1F fibroblasts, Alexa488-fibronectin deposition fluorescence, overnight; inhibition, % at 12.6 µM; 350,000 compounds, 0.086% hits; AID 743247;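 active = mean inhibition across replicates of 30% or more, regardless of how many single replicates reach that level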
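material = AH1F fibroblast monolayer depositing Alexa488-labelled fibronectin into matrix | amount = 10000 AH1F cells/well | buffer or medium = DMEM plus 2% serum, read in PBS | incubation = 1 h cell adhesion before compound, then overnight fibronectin incubation | detection = fluorescence at 485 nm excitation, 525 nm emission | evaluation = percent inhibition as loss of matrix-bound fibronectin fluorescence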
ERAP1 HTS inh – blocks human ERAP1 aminopeptidase activity; AID 652197; 340,000 compounds, 0.15% hits; recombinant ERAP1, Leu-AMC fluorescence, 60 min; Q9NZ08; inhibition, % at 10.7 µM;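 active = mean replicate inhibition of at least 30%, or all replicates individually reaching that 30% level; inactive = mean below 30% and not every replicate reaching it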
FGF22 binding – shifts melting point of recombinant human FGF22 | Q9HCT0 | recombinant FGF22 thermal shift, SYPRO orange fluorescence; percent of sucrose octasulfate shift, DMSO zero | activity (Tm shift, normalised), % at 9.99 µM | 340,000 compounds, 1.5% hits | AID 651658;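 active = mean Tm shift, scaled 0 neutral to 100 positive control, at about 1.3% or above, every replicate too, limit read from the data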
Large screens that a line does not name were inactive; ! = repeats disagree.

Cc1noc(C)c1NC(=O)N(C)C[C@@H]1OCc2ccccc2-c2ccccc2C(=O)N([C@H](C)CO)C[C@H]1C	none
O=C(Nc1ccccc1)c1cccc(Cn2cc(C(F)(F)F)ccc2=O)c1	SIRT5 inh 24.4 (no result: PGC1a acetyl inh, ERAP1 HTS inh)
N#Cc1ccc(-c2ccc([C@@H]3[C@@H]4CN(S(=O)(=O)c5ccc(-c6ccccc6)cc5)C[C@H]3N4)cc2)cc1	PGC1a acetyl inh 85 (no result: FGF22 binding)
Cc1cccc(C(=O)OC(C)CN2C(C)CCCC2C)c1 (stereo not given)	none
Cn1cnc(S(=O)(=O)N[C@H]2CC[C@@H](CC(=O)N3CCN(c4ccccc4)CC3)O[C@H]2CO)c1	none
CO[C@H]1CN(C)C(=O)c2ccc(NC(=O)Nc3ccccc3)cc2OC[C@H](C)NC[C@H]1C	none
Cc1cc(S(=O)(=O)Nc2nc(CN3CCOCC3)nc3sc4c(c23)CCC4)cc(C)c1C	none (no result: PGC1a acetyl inh)
C[C@H]1CN([C@@H](C)CO)S(=O)(=O)c2ccc(-c3cccc(C(=O)N(C)C)c3)cc2O[C@H]1CN(C)C	none (no result: FN deposition inh)
CC(C)(C)OC(=O)CC[C@@H](C(=O)NCCCCCCCCCCC(=O)N1CCN(C(=O)OC(C)(C)C)CC1)n1cc(CCCCCNC(=O)OC(C)(C)C)nn1	none (no result: SIRT5 inh, ERAP1 HTS inh)
CN(Cc1ccon1)Cc1cn[nH]c1-c1ccc(-c2ccccc2)cc1	FGF22 binding 43.1 (no result: PGC1a acetyl inh)
CCOc1ccc(NC(=O)c2ccc(CNc3c(NC4CCCCC4)c(=O)c3=O)cc2)cc1	FN deposition inh 33
COc1ccc(S(=O)(=O)N(C)C[C@H]2OCCCC[C@H](C)Oc3ccc(NS(=O)(=O)c4ccccc4)cc3C(=O)N([C@H](C)CO)C[C@H]2C)cc1	none
Nc1ncc(-n2cncn2)c(-c2ccccc2)n1	FGF22 binding 43.3
COc1cccc(N=C(N)N)c1	FGF22 binding 43.4 (no result: PGC1a acetyl inh)
CCOc1ccc(NC(=O)NC(C)CC)cc1 (stereo not given)	FGF22 binding 42.9
Cc1ccc(S(=O)(=O)N(C)C[C@H]2Oc3c(NC(=O)Nc4ccc5c(c4)OCO5)cccc3C(=O)N([C@@H](C)CO)C[C@H]2C)cc1	SIRT5 inh 15 (no result: FN deposition inh)
C[C@H](CO)N1C[C@H](C)[C@H](CN(C)Cc2ccccc2)OCCCC[C@H](C)Oc2ccc(NC(=O)Nc3ccc4c(c3)OCO4)cc2C1=O	none
COc1ccc(-c2csc(C(C)(NC(C)=O)c3ccc(OC)cc3)n2)cc1 (stereo not given)	none
CO[C@@H]1CN(C)C(=O)c2cc(NC(=O)C3CC3)ccc2OC[C@H](C)NC[C@@H]1C	none
C[C@H](CO)N1C[C@H](C)[C@H](CN(C)S(=O)(=O)c2cn(C)cn2)OCCCC[C@H](C)Oc2ccc(NC(=O)Nc3cccc4ccccc34)cc2C1=O	PGC1a acetyl inh inconclusive
CCSC1=NCCN1S(=O)(=O)c1ccccc1	FGF22 binding 44 (no result: PGC1a acetyl inh)
CO[C@H]1CN(C)C(=O)c2ccc(NC(=O)Cc3ccccc3)cc2OC[C@H](C)N(CC2CC2)C[C@@H]1C	none
COc1ccccc1Oc1ccc2c(c1)C(=O)N(c1ccccc1)C2=O	none (no result: SIRT5 inh, PGC1a acetyl inh, ERAP1 HTS inh, FGF22 binding)
COc1ccccc1NC(=O)N[C@@H]1CC[C@H](CCNS(=O)(=O)c2ccccc2)O[C@@H]1CO	none (no result: FN deposition inh)
C[C@@H]1CCCCO[C@@H](CN(C)S(=O)(=O)c2cn(C)cn2)[C@H](C)CN([C@H](C)CO)C(=O)c2cc(NC(=O)c3ccccc3)ccc2O1	none
COc1ccccc1C(=O)Nc1ccc(-c2nnn(CC(=O)N3CCOCC3)n2)cc1	FGF22 binding 43.8 (no result: PGC1a acetyl inh)
O=C(Cc1ccc(Br)cc1)OCC(=O)N1CCCCCC1	FGF22 binding 43 (no result: SIRT5 inh, PGC1a acetyl inh)
CC(=O)Nc1ccc(-c2ccnc3c2CC(C)(C(=O)Nc2cccc(C(F)(F)F)c2)O3)cc1 (stereo not given)	none (no result: SIRT5 inh, PGC1a acetyl inh)
O=C1ON=C(c2ccccc2[N+](=O)[O-])/C1=C/c1cccc([N+](=O)[O-])c1O	ERAP1 HTS inh 64.6
CCCNC(=O)Nc1ccc2c(c1)C(=O)N(C)C[C@H](OC)[C@H](C)CN(C(=O)c1ccccc1F)[C@H](C)CO2	none
COCC(=O)Nc1ccc2c(c1)[C@@H]1C[C@@H](CC(=O)NCC3CC3)O[C@H](CO)[C@@H]1O2	none
C[C@H](CO)N1C[C@H](C)[C@H](CN(C)S(=O)(=O)c2ccc(F)cc2)Oc2c(NC(=O)NC3CCCCC3)cccc2C1=O	none
CC(C)(C)c1ccc(NC(=O)c2ccccc2)c([N+](=O)[O-])c1	FGF22 binding 44.2 (no result: PGC1a acetyl inh)

Screening results deposited in PubChem by Broad Institute.
